Experimental data taken from ChEMBL document CHEMBL1177700, “Discovery of bishomo(hetero)arylpiperazines as novel multifunctional ligands targeting dopamine D(3) and serotonin 5-HT(1A) and 5-HT(2A) receptors” (J Med Chem, 2010).
Activity calls are given as the source filed them. The calls are words filed in the database; no cut-off is given here.

Experiments:
Mus musculus [1] = assay: Antipsychotic activity in NMRI mouse assessed as inhibition of PCP-induced locomotor activity at 3 mg/kg, ip administered 30 mins prior to testing measured for 60 mins; type: functional, organism-based; design: dose 3 mg/kg
Mus musculus [2] = assay: Antipsychotic activity in NMRI mouse assessed as reduction of PCP-induced locomotor activity at 10 mg/kg, ip administered 30 mins prior to testing measured for 60 mins; type: functional, organism-based; design: dose 10 mg/kg
Mus musculus [3] = assay: Antipsychotic activity in ip dosed NMRI mouse assessed as reduction in spontaneous exploratory locomotor activity administered 30 mins prior to testing measured for 60 mins; type: functional
[4] = target: 5-hydroxytryptamine receptor 2A (Rattus norvegicus, UniProt P14842); assay: Displacement of [3H]ketanserin from 5HT2A receptor in CRL:CD(SD)BR-COBS rat cortex by scintillation spectrometry
Sequence of 5-hydroxytryptamine receptor 2A (P14842 whole entry): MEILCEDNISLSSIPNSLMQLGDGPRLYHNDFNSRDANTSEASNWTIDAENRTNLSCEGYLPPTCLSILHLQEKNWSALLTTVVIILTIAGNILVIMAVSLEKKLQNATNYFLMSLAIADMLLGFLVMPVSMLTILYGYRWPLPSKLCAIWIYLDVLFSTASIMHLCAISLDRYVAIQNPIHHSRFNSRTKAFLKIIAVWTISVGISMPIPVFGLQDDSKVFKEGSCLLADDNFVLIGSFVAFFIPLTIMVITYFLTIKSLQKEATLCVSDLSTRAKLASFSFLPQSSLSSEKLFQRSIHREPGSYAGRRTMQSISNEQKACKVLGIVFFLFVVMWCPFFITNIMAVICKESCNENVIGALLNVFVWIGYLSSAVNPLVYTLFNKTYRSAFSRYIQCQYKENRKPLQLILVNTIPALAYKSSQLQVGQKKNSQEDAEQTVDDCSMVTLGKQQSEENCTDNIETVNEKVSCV

[5] = target: T1, 5-hydroxytryptamine receptor 1A (Rattus norvegicus, UniProt P19327); assay: Displacement of [3H]8OH-DPAT from 5HT1A receptor in rat CRL:CD(SD)BR-COBS hippocampus by scintillation spectrometry; type: tissue-based
T1 sequence (P19327 whole entry): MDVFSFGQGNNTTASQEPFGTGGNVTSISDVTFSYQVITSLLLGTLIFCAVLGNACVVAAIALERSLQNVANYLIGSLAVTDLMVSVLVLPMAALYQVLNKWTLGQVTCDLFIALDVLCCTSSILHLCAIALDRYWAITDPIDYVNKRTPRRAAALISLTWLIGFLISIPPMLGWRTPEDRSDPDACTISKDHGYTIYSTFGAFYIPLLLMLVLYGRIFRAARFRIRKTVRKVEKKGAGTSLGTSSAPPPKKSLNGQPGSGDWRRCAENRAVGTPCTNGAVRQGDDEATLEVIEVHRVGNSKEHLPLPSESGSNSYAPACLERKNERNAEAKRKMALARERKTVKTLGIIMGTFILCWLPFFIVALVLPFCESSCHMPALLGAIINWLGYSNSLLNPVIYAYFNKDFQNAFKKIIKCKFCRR
In short: (§1)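 Radioligand displacement binding gave Ki (nM). Each value is the mean of three determinations, with SD within 10% of the mean.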

[6] = Displacement of [3H]mesulergine from 5HT2C receptor in CRL:(HA) BR albino guinea pig cortex by scintillation spectrometry; design: species or system Cavia porcellus; in short: as §1
[7] = Lipophilicity, log D at pH 7.4; type: physicochemical; details: buffer
[8] = target: Voltage-gated inwardly rectifying potassium channel KCNH2 (Homo sapiens, UniProt Q12809); assay: Binding affinity to human ERG expressed in HEK293 cells; type: cell-based
Sequence of Voltage-gated inwardly rectifying potassium channel KCNH2 (Q12809 whole entry): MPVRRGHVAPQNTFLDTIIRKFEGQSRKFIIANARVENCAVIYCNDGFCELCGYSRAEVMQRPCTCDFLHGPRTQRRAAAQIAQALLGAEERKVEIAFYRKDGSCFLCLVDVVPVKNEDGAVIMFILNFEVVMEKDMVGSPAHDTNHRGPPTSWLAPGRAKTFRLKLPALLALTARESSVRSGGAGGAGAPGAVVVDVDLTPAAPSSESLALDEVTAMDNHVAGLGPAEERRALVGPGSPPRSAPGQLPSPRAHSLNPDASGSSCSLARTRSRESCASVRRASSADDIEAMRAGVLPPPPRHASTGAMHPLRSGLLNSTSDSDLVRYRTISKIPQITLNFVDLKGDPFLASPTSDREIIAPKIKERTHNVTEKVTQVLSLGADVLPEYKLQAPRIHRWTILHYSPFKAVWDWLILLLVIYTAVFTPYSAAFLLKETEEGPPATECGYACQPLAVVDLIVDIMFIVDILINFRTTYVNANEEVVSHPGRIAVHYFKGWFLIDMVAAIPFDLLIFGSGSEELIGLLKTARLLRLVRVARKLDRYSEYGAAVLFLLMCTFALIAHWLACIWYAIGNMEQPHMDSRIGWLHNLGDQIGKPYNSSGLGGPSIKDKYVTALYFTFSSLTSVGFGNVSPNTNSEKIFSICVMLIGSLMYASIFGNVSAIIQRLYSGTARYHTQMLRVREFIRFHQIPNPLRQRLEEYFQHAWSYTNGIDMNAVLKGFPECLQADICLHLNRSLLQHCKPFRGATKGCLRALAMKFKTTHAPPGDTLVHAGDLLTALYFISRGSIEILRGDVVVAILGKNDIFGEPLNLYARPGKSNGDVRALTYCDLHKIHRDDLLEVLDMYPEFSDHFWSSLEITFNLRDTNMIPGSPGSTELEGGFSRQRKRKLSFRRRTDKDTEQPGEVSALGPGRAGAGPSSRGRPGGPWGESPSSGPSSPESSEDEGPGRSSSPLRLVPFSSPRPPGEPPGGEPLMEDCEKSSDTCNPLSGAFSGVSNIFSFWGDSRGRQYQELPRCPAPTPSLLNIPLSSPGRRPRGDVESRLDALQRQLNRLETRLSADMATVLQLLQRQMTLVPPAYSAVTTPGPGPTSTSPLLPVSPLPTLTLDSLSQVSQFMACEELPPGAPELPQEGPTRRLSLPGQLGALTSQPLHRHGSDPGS

D(1A) dopamine receptor = D(1A) dopamine receptor (Rattus norvegicus, UniProt P18901); assay: Displacement of [3H]SCH23390 from dopamine D1 receptor in CRL:CD(SD)BR-COBS rat striatum by scintillation spectrometry
Sequence of D(1A) dopamine receptor (P18901 whole entry): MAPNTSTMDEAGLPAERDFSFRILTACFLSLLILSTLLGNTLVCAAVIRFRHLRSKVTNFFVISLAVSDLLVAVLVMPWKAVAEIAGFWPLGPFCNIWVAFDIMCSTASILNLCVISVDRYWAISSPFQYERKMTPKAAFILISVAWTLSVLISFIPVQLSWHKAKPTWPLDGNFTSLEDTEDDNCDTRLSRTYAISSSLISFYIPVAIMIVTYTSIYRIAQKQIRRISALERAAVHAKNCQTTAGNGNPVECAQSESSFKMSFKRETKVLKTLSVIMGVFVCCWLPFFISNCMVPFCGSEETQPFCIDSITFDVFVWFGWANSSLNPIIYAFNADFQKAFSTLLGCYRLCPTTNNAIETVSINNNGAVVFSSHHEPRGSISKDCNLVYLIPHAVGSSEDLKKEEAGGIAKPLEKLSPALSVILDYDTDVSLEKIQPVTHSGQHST

D(2) dopamine receptor = D(2) dopamine receptor (Rattus norvegicus, UniProt P61169); assay: Displacement of [3H]spiperone from dopamine D2 receptor in CRL:CD(SD)BR-COBS rat striatum by scintillation spectrometry
Sequence of D(2) dopamine receptor (P61169 whole entry): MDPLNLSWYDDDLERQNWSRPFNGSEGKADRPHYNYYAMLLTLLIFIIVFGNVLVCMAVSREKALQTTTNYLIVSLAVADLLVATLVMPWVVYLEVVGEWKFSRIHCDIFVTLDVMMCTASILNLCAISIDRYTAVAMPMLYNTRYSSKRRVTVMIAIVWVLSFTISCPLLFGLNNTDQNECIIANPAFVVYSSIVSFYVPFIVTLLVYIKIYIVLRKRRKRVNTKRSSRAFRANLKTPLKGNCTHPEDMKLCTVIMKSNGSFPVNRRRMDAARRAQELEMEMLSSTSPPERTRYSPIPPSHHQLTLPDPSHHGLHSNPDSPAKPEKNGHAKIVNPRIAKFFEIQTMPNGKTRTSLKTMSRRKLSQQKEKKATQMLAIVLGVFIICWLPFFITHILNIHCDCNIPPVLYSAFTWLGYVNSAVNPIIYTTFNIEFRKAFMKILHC

[9] = Partition coefficient, log P of the compound; type: physicochemical; details: octanol/water
[10] = Half life in NMRI mouse at 3 mg/kg, ip; type: ADME, organism-based; design: dose 3 mg/kg, route intraperitoneal; details: in vivo
In short: (§2)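 Mice received a single 3 mg/kg ip dose, and plasma concentrations were measured over time. […] Cmax, Tmax and T1/2 were taken from the plasma level profiles.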

[11] = AUC (0 to 6 hrs) in NMRI mouse at 3 mg/kg, ip; type: ADME, organism-based; design: time < 6 hr, dose 3 mg/kg, route intraperitoneal; details: plasma; in short: as §2
Mus musculus [12] = assay: Antipsychotic activity in NMRI mouse assessed as reduction in spontaneous exploratory locomotor activity at 30 mg/kg, ip administered 30 mins prior to testing measured for 60 mins; type: functional; details: route intraperitoneal
[13] = Tmax in NMRI mouse at 3 mg/kg, ip; type: ADME, organism-based; design: dose 3 mg/kg, route intraperitoneal; details: in vivo; in short: as §2
Mus musculus [14] = assay: Antipsychotic activity in NMRI mouse assessed as reduction in MK-801-induced locomotor activity at 10 mg/kg, ip administered 30 mins prior to testing measured for 60 mins; type: functional; details: route intraperitoneal
[15] = Cmax in NMRI mouse at 3 mg/kg, ip; type: ADME, organism-based; design: dose 3 mg/kg, route intraperitoneal; details: in vivo; in short: as §2
Mus musculus [16] = assay: Antipsychotic activity in NMRI mouse assessed as increase of MK-801-induced locomotor activity at 1 mg/kg, ip administered 30 mins prior to testing measured for 60 mins; type: functional, organism-based; design: dose 1 mg/kg
Mus musculus [17] = assay: Antipsychotic activity in NMRI mouse assessed as increase of methamphetamine-induced locomotor activity at 0.3 mg/kg, ip administered 30 mins prior to testing measured for 60 mins; type: functional, organism-based; design: dose 0.3 mg/kg
Mus musculus [18] = assay: Antipsychotic activity in NMRI mouse assessed as increase of spontaneous exploratory locomotor activity at 1 mg/kg, ip administered 30 mins prior to testing measured for 60 mins; type: functional
Mus musculus [19] = assay: Antipsychotic activity in NMRI mouse assessed as reduction in MK-801-induced locomotor activity at 30 mg/kg, ip administered 30 mins prior to testing measured for 60 mins; type: functional; details: route intraperitoneal
Mus musculus [20] = assay: Antipsychotic activity in NMRI mouse assessed as reduction in spontaneous exploratory locomotor activity at 10 mg/kg, ip administered 30 mins prior to testing measured for 60 mins; type: functional; details: route intraperitoneal
Mus musculus [21] = assay: Antipsychotic activity in NMRI mouse assessed as reduction in methamphetamine-induced locomotor activity at > 30 mg/kg, ip administered 30 mins prior to testing measured for 60 mins; type: functional; details: route intraperitoneal

Compound: O=C1CCc2ccc(OCCCCN3CCN(c4cccc(Cl)c4Cl)CC3)cc2N1 [ARIPIPRAZOLE]
- Activity (Mus musculus [1]): Active
- Activity (Mus musculus [2]): Active
- ED50 (Mus musculus [3]): 2.5 mg/kg

Compound: COc1cccc(N2CCN(CCCCCCN3CCN(c4cccc(OC)c4)CC3)CC2)c1
- Ki [4]: 28 nM
- Ki [5]: 8 nM
- Ki [6]: 303 nM
- logD [7]: 3.25
- Ki [8]: 2400 nM
- Ki (D(1A) dopamine receptor): > 1000 nM
- Ki (D(2) dopamine receptor): 27 nM
- logP [9]: 4.19

Compound: Cc1cccc(N2CCN(CCCCCCN3CCN(c4ccccc4)CC3)CC2)n1
- Ki [4]: 25 nM
- Ki [5]: 8 nM
- Activity (Mus musculus [1]): Active
- half-life [10]: 150 min
- Ki [6]: 309 nM
- logD [7]: 1.89
- AUC(0-t) at 6 h [11]: 362 ng·h/mL
- Activity (Mus musculus [12]): 30 mg/kg
- Activity (Mus musculus [2]): Active
- Ki (D(1A) dopamine receptor): > 1000 nM
- Tmax [13]: 18 min
- Ki (D(2) dopamine receptor): 24 nM
- logP [9]: 3.99
- Activity (Mus musculus [14]): 10 mg/kg
- Cmax [15]: 121 ng/mL

Compound: Cc1cccc(N2CCN(CCCCCCN3CCN(c4cccc(C)n4)CC3)CC2)c1
- Ki [4]: 6 nM
- Ki [5]: 11 nM
- Activity (Mus musculus [1]): Active
- Ki [6]: 68 nM
- logD [7]: 2.46
- AUC(0-t) at 6 h [11]: 243 ng·h/mL
- Activity (Mus musculus [2]): Active
- Activity (Mus musculus [16]): Active
- Ki (D(1A) dopamine receptor): > 1000 nM
- Tmax [13]: 120 min
- Ki (D(2) dopamine receptor): 33 nM
- logP [9]: 4.62
- Cmax [15]: 58 ng/mL

Compound: Cc1cccc(N2CCN(CCCCCCN3CCN(c4ccccn4)CC3)CC2)c1
- Activity (Mus musculus [17]): Active
- Ki [4]: 10 nM
- Ki [5]: 2 nM
- Activity (Mus musculus [1]): Active
- Activity (Mus musculus [18]): inactive
- Ki [6]: 150 nM
- logD [7]: 2.72
- Activity (Mus musculus [2]): Active
- Ki [8]: 8700 nM
- Ki (D(1A) dopamine receptor): > 1000 nM
- Ki (D(2) dopamine receptor): 44 nM
- logP [9]: 4.23

Compound: Cc1cccc(N2CCN(CCCCCCN3CCN(c4ccccc4)CC3)CC2)c1
- Ki [4]: 10 nM
- Ki [5]: 19 nM
- Activity (Mus musculus [1]): Active
- Ki [6]: 182 nM
- logD [7]: 3.53
- AUC(0-t) at 6 h [11]: 147 ng·h/mL
- Activity (Mus musculus [12]): 30 mg/kg
- Activity (Mus musculus [2]): Active
- Ki [8]: 3800 nM
- Ki (D(1A) dopamine receptor): > 1000 nM
- Tmax [13]: 30 min
- Ki (D(2) dopamine receptor): 20 nM
- logP [9]: 4.45
- Cmax [15]: 41 ng/mL

Compound: Cc1cccc(N2CCN(CCCCCCN3CCN(c4cccc(C)c4)CC3)CC2)c1
- Ki [4]: 20 nM
- Ki [5]: 48 nM
- Ki [6]: 120 nM
- logD [7]: 4.03
- Ki [8]: 2200 nM
- Ki (D(1A) dopamine receptor): > 1000 nM
- Ki (D(2) dopamine receptor): 70 nM
- logP [9]: 5

Compound: c1ccc(N2CCN(CCCCCCN3CCN(c4ccccn4)CC3)CC2)cc1
- Activity (Mus musculus [19]): 30 mg/kg
- Ki [4]: 39 nM
- Ki [5]: 30 nM
- Activity (Mus musculus [1]): Active
- Ki [6]: > 1000 nM
- logD [7]: 2.14
- AUC(0-t) at 6 h [11]: 58 ng·h/mL
- Activity (Mus musculus [2]): Active
- Ki [8]: 13000 nM
- Ki (D(1A) dopamine receptor): > 1000 nM
- Tmax [13]: 60 min
- Activity (Mus musculus [20]): 10 mg/kg
- Ki (D(2) dopamine receptor): 34 nM
- logP [9]: 3.61
- Cmax [15]: 50 ng/mL

Compound: c1ccc(N2CCN(CCCCCCN3CCN(c4ccccn4)CC3)CC2)nc1
- Ki [4]: 45 nM
- Ki [5]: 16 nM
- Activity (Mus musculus [1]): Active
- Ki [6]: > 1000 nM
- logD [7]: 1.33
- AUC(0-t) at 6 h [11]: 84 ng·h/mL
- Activity (Mus musculus [12]): 30 mg/kg
- Activity (Mus musculus [2]): Active
- Ki [8]: > 10000 nM
- Ki (D(1A) dopamine receptor): > 1000 nM
- Tmax [13]: 60 min
- Ki (D(2) dopamine receptor): 159 nM
- logP [9]: 3.39
- Cmax [15]: 26 ng/mL

Compound: c1ccc(N2CCN(CCCCCCN3CCN(c4ccccc4)CC3)CC2)cc1
- Ki [4]: 31 nM
- Ki [5]: 3 nM
- Activity (Mus musculus [1]): Active
- Ki [6]: > 1000 nM
- logD [7]: 2.96
- AUC(0-t) at 6 h [11]: 198 ng·h/mL
- Activity (Mus musculus [2]): Active
- Ki [8]: 8000 nM
- Ki (D(1A) dopamine receptor): > 1000 nM
- Tmax [13]: 30 min
- Activity (Mus musculus [20]): 10 mg/kg
- Ki (D(2) dopamine receptor): 1 nM
- Activity (Mus musculus [21]): >30 mg/kg
- logP [9]: 3.83
- Cmax [15]: 71 ng/mL

Compound: c1ccc(N2CCN(CCCCCCN3CCN(c4ccnc5ccccc45)CC3)CC2)cc1
- Ki [4]: 34 nM
- Ki [5]: 49 nM
- Ki [6]: > 1000 nM
- logD [7]: 3.1
- Ki [8]: 3800 nM
- Ki (D(1A) dopamine receptor): > 1000 nM
- Ki (D(2) dopamine receptor): 41 nM
- logP [9]: 5.61

Compound: Cc1cccc(N2CCN(CCCCCCN3CCN(c4ccnc5ccccc45)CC3)CC2)c1
- logD [7]: 3.67
- Ki [8]: 900 nM
- logP [9]: 6.23

Compound: Cc1cccc(N2CCN(CCCCNC(=O)c3cc4ccccc4o3)CC2)c1
- Activity (Mus musculus [1]): Active
- Ki [6]: 206 nM
- AUC(0-t) at 6 h [11]: 128 ng·h/mL
- Activity (Mus musculus [2]): Active
- Ki (D(1A) dopamine receptor): 263 nM
- Tmax [13]: 30 min
- Ki (D(2) dopamine receptor): 4.5 nM
- Cmax [15]: 155 ng/mL

Compound: Clc1cccc(N2CCN(CCCCCCN3CCN(c4cccc(Cl)c4)CC3)CC2)c1
- Ki [4]: 98 nM
- Ki [5]: 16 nM
- Ki [6]: 504 nM
- logD [7]: 4.58
- Ki [8]: 300 nM
- Ki (D(1A) dopamine receptor): > 1000 nM
- Ki (D(2) dopamine receptor): 11 nM
- logP [9]: 5.35

Compound: COc1cccc(N2CCN(CCCCCCN3CCN(c4cccc(Cl)c4)CC3)CC2)c1
- Ki [4]: 7 nM
- Ki [5]: 1 nM
- Ki [6]: 92 nM
- logD [7]: 3.89
- Ki [8]: 1200 nM
- Ki (D(1A) dopamine receptor): > 1000 nM
- Ki (D(2) dopamine receptor): 4 nM
- logP [9]: 4.7

Compound: O=C(CCCN1CCC(O)(c2ccc(Cl)cc2)CC1)c1ccc(F)cc1 [HALOPERIDOL]
- Activity (Mus musculus [1]): Active
- Activity (Mus musculus [2]): Active
- ED50 (Mus musculus [3]): 0.08 mg/kg
